# Experimental data collected from several papers.
# Protocols differ between the studies behind these lines.
# Organism: Severe acute respiratory syndrome coronavirus 2
Structure (SMILES),effect on,action,cells,time,IC50
CCN(CCO)CCCC(C)Nc1ccnc2cc(Cl)ccc12 (centres unmarked),viral replication,inhibitor,Vero C1008,,9.21 µM
N=C(N)NCCN1CCCCCCC1,viral replication,inhibitor,Huh-7,,> 2 µM
Cc1cccc(C)c1OCC(=O)N[C@@H](Cc1ccccc1)[C@@H](O)C[C@H](Cc1ccccc1)NC(=O)[C@H](C(C)C)N1CCCNC1=O,viral replication,inhibitor,Vero C1008,,7.79 to 12 µM
CCCCCCCCCC(=O)N[C@@H](Cc1c[nH]c2ccccc12)C(=O)N[C@H](CC(N)=O)C(=O)N[C@@H](CC(=O)O)C(=O)N[C@@H]1C(=O)NCC(=O)N[C@@H](CCCN)C(=O)N[C@@H](CC(=O)O)C(=O)N[C@H](C)C(=O)N[C@@H](CC(=O)O)C(=O)NCC(=O)N[C@H](CO)C(=O)N[C@@H]([C@H](C)CC(=O)O)C(=O)N[C@@H](CC(=O)c2ccccc2N)C(=O)O[C@@H]1C,viral replication,inhibitor,Vero,24 h,> 0.4 µg/mL
Nc1nc(S[C@@H]2O[C@H](CO)[C@@H](O)[C@H](O)[C@H]2O)[nH]c(=S)c1C(=O)Nc1ccc(Cl)cc1,viral replication,,Vero C1008,72 h,45.3 µM
CCN(CC)CCNC(=O)c1cc(Cl)c(N)cc1OC,viral replication,inhibitor,Huh-7,,0.468 µM
CC(=O)OC[C@H]1O[C@@H](Sc2nc(N)c(C(=O)Nc3ccc(Cl)cc3)c(=S)[nH]2)[C@H](OC(C)=O)[C@@H](OC(C)=O)[C@@H]1OC(C)=O,viral replication,,Vero C1008,72 h,77.4 µM
CC(C)C(=O)OCC(=O)[C@@]12O[C@H](C3CCCCC3)O[C@@H]1C[C@H]1[C@@H]3CCC4=CC(=O)C=C[C@]4(C)[C@H]3[C@@H](O)C[C@@]12C,viral replication,,VeroE6/TMPRSS2,,8 µM
CCCCCCCCCCCCCCCC(=O)N[C@H]1C[C@@H](O)[C@@H](O)NC(=O)[C@@H]2[C@@H](O)[C@@H](C)CN2C(=O)[C@H]([C@@H](C)O)NC(=O)[C@H]([C@H](O)[C@@H](O)c2ccc(O)cc2)NC(=O)[C@@H]2C[C@@H](O)CN2C(=O)[C@H]([C@@H](C)O)NC1=O,viral replication,inhibitor,Vero,24 h,1.3 µg/mL
COc1c(C)c2c(c(O)c1C/C=C(\C)CCC(=O)OCCN1CCOCC1)C(=O)OC2,viral replication,inhibitor,Calu-3,40 h,2.15 µM
CN(C)CCC=C1c2ccccc2CCc2ccccc21,viral replication,inhibitor,A549-ACE2,,0.871 µM
CC(C)[N+]1(C)[C@@H]2CC[C@H]1C[C@@H](OC(=O)C(CO)c1ccccc1)C2 (some centres unmarked),viral replication,inhibitor,Huh-7,,0.056 µM
C=C[C@@H]1C[C@]1(NC(=O)[C@@H]1C[C@@H](Oc2ncc(OC)c3ccc(Cl)cc23)CN1C(=O)[C@@H](NC(=O)OC(C)(C)C)C(C)(C)C)C(=O)NS(=O)(=O)C1CC1,viral replication,,HEK-293T,,48.4 µM
CCOP(=O)(OCC)N1C/C(=C\c2ccc(F)cc2)C(=O)C2(C1)C(c1ccc(F)cc1)CN(C)C21C(=O)Nc2ccc(Cl)cc21 (centres unmarked),viral replication,inhibitor,Vero C1008,72 h,13.5 µM
Nc1nc2nc[nH]c2c(=S)[nH]1,viral replication,inhibitor,Huh-7,,0.178 µM
CC[C@@H](C)[C@@H]1NC(=O)[C@@H]2CCCN2C(=O)[C@H](Cc2ccccc2)N(C)C(=O)[C@H](Cc2ccccc2)NC(=O)[C@H](C(C)C)N(C)C(=O)[C@@H]([C@H](C)CC)OC(=O)[C@H](C(C)(C)O)N(C)C(=O)[C@H](CC(C)C)NC(=O)[C@H](C(C)C)N(C)C1=O,viral replication,inhibitor,Calu-3,40 h,4.53 µM
Nc1nc(S)[nH]c(=S)c1C(=O)Nc1ccc(Cl)cc1,viral replication,,Vero C1008,72 h,289 µM
C[C@H](Nc1nc(N2CCNCC2)nc2ccccc12)c1ccccc1,cytopathic effect,,Vero C1008,72 h,10 µM
COc1cccc2c1CCCC2CCCN1CCN(C2CCCCC2)CC1 (centres unmarked),viral replication,inhibitor,A549-ACE2,,0.407 µM
CCN(C)C(=O)Oc1cccc([C@H](C)N(C)C)c1,viral replication,inhibitor,Huh-7,,> 2 µM
CCN(CC)CCOc1ccc(C(O)(Cc2ccc(Cl)cc2)c2ccc(C)cc2)cc1 (centres unmarked),viral replication,inhibitor,A549-ACE2,,0.363 µM
CCN(CC)CCCC(C)Nc1c2ccc(Cl)cc2nc2ccc(OC)cc12 (centres unmarked),viral replication,,Calu-3,,> 50 µM
COC(=O)Nc1nc2ccc(C(=O)c3ccccc3)cc2[nH]1,viral replication,inhibitor,Vero C1008,,0.25 to 1.2 µM
COc1cc2c(cc1OC)C(=O)C(CC1CCN(Cc3ccccc3)CC1)C2 (centres unmarked),viral replication,inhibitor,A549-ACE2,,7.76 µM
CC(C)(C)[C@@H]1NC(=O)O[C@@H]2CCC[C@H]2OC/C=C/C(F)(F)c2nc3ccccc3nc2O[C@@H]2C[C@@H](C(=O)N[C@]3(C(=O)NS(=O)(=O)C4(C)CC4)C[C@H]3C(F)F)N(C2)C1=O,viral replication,,HEK-293T,,> 50 µM
O=C(Nc1ccc([N+](=O)[O-])cc1Cl)c1cc(Cl)ccc1O,viral replication,inhibitor,Huh-7,,0.142 µM
CCN(CC)CCO[C@H]1CC[C@@]2(C)C(=CC[C@@H]3[C@@H]2CC[C@]2(C)C(=O)CC[C@@H]32)C1,viral replication,,Vero C1008,,2.4 µM
CC(C)(C)CC(C)(C)c1ccc(O)c(Cc2ccc(Cl)cc2Cl)c1,viral replication,inhibitor,Calu-3,40 h,3.26 µM
Fc1ccc(-n2cc(CCCCN3CCC4(CC3)OCc3ccccc34)c3ccccc32)cc1,viral replication,inhibitor,A549-ACE2,,2.04 µM
CCCCCCCCC=CCCCCCCCC(=O)NCCO,viral replication,inhibitor,Huh-7,,> 2 µM
CC(=O)OC[C@H]1O[C@@H](Sc2nc(N)c(C(=O)Nc3ccccc3)c(=S)[nH]2)[C@H](OC(C)=O)[C@@H](OC(C)=O)[C@@H]1OC(C)=O,viral replication,,Vero C1008,72 h,126 µM
COc1cc2c(cc1OC)CN(CCc1ccc(NC(=O)c3cccc4c(=O)c5cccc(OC)c5[nH]c34)cc1)CC2,viral replication,,Vero C1008,,0.575 µM
Cc1ccc(NC(=O)c2c(N)nc(S[C@@H]3O[C@H](CO)[C@H](O)[C@H](O)[C@H]3O)[nH]c2=S)cc1,viral replication,,Vero C1008,72 h,34 µM
CCC(CC)COC(=O)[C@H](C)N[P@](=O)(OC[C@H]1O[C@@](C#N)(c2ccc3c(N)ncnn23)[C@H](O)[C@@H]1O)Oc1ccccc1,viral replication,inhibitor,Calu-3,40 h,0.389 µM
CCN(CC)CCCC(C)Nc1ccnc2cc(Cl)ccc12 (centres unmarked),viral replication,inhibitor,Vero C1008,,1.38 µM
CC(CN1c2ccccc2Sc2ccccc21)N(C)C (centres unmarked),viral replication,inhibitor,Vero C1008,,9.21 µM
Cc1cccc(/C=N/Nc2cc(N3CCOCC3)nc(OCCc3ccccn3)n2)c1,viral replication,inhibitor,Vero C1008,,0.012 µM
Nc1nc(S[C@@H]2O[C@H](CO)[C@@H](O)[C@H](O)[C@H]2O)[nH]c(=S)c1C(=O)Nc1ccccc1,viral replication,,Vero C1008,72 h,47.8 µM
COc1ccc([C@@H]2Sc3ccccc3N(CCN(C)C)C(=O)[C@@H]2OC(C)=O)cc1,viral replication,inhibitor,Vero C1008,,> 45 µM
CN1[C@@H]2CC[C@H]1C[C@@H](OC(c1ccccc1)c1ccc(Cl)cc1)C2 (some centres unmarked),cytopathic effect,,Vero C1008,72 h,8.9 µM
CN(C)CCCN1c2ccccc2Sc2ccc(Cl)cc21,viral replication,inhibitor,Vero C1008,,3.14 µM
CCN(CC)CCS(=O)(=O)[C@@H]1CCN2C(=O)c3coc(n3)CC(=O)C[C@H](O)/C=C(C)/C=C/CNC(=O)/C=C/[C@@H](C)[C@@H](C(C)C)OC(=O)[C@@H]12,viral replication,inhibitor,Huh-7,,> 2 µM
CNc1ccc2oc(C[C@H]3O[C@@]4(CC[C@H]3C)O[C@H]([C@H](C)C(=O)c3ccc[nH]3)[C@H](C)C[C@H]4C)nc2c1C(=O)O,viral replication,inhibitor,Calu-3,40 h,1.55 µM
Fc1ccc([C@@H]2CCNC[C@H]2COc2ccc3c(c2)OCO3)cc1,viral replication,,Vero C1008,,3.55 µM
O=C1NCN(c2ccccc2)C12CCN(CCCC(c1ccc(F)cc1)c1ccc(F)cc1)CC2,viral replication,inhibitor,Vero C1008,,3.16 µM
CCCCc1oc2ccc(NS(C)(=O)=O)cc2c1C(=O)c1ccc(OCCCN(CCCC)CCCC)cc1,viral replication,inhibitor,Vero C1008,,1.5 µM
CC[C@H](C)C[C@H](C)CCCCCCCCC(=O)N[C@H]1C[C@@H](O)[C@@H](NCCN)NC(=O)[C@@H]2[C@@H](O)CCN2C(=O)[C@H]([C@H](O)CCN)NC(=O)[C@H]([C@H](O)[C@@H](O)c2ccc(O)cc2)NC(=O)[C@@H]2C[C@@H](O)CN2C(=O)[C@H]([C@@H](C)O)NC1=O,viral replication,inhibitor,Vero,24 h,> 200 µg/mL
